Compound activity as filed in PubChem BioAssay.
KCC2 mod: modulates chloride dependent transport by human KCC2; Q9H2X9; KCC2 cells, thallium flux FluoZin-2 fluorescence; B-score of Tl+ flux slope (higher = more flux/activation; lower = inhibition) at 10 µM; 190,000 tested, 2.2% active; AID 1456;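 active = thallium flux slope and its plate-corrected score both differing from the plate sample mean at a set confidence after two filtering rounds, in either direction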;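 note: slope of fluorescence scaled to starting intensity during 10 to 20 s after thallium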
KCNQ1 inh: blocks the human KCNQ1 potassium channel; B-score at 10 µM; AID 2642; 310,000 tested, 1.3% active; CHO-K1 KCNQ1, FluxOR thallium flux fluorescence; active compounds read high; P51787;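 active = compounds whose thallium flux B-score, printed positive for inhibition, exceeds three library SD while starting fluorescence stays within three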;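 note: channel opened by potassium depolarization with thallium stimulus after 20 min compound exposure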
KCNQ1 pot: potentiators or activators of human KCNQ1 potassium channel; AID 2648; P51787; B-score at 10 µM; 310,000 tested, 0.35% active; CHO-K1 KCNQ1, thallium flux FluxOR fluorescence; active compounds read high;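 active = fluorescence ratio B-score, a plate-corrected score, at least three library SD, with initial intensity B-score within 5 SD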
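Test system: CHO-K1 cells stably expressing KCNQ1 / Medium: assay buffer / Also added: depolarizing K+/Tl+ stimulus, K2SO4 and Tl2SO4 each 12.5 mM in 5x stock / Incubation: 90 min dye loading and 20 min compound exposure, both at room temperature / Signal: thallium influx via FluxOR fluorescence, kinetic imaging / Evaluation: B score of baseline-normalized fluorescence ratio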
KCNK3 inh: human KCNK3 channel inhibition, primary screen; O14649; 340,000 tested, 0.84% active; CHO-KCNK3 thallium flux, FluxOR fluorescence; active compounds read low; B-score at 10 µM;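 active = B-score under library mean minus 4 SD, starting fluorescence ratio at most library mean plus 5 SD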;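 note: more negative B-score means stronger inhibition of thallium flux through KCNK3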
KCNK9 block: inhibitors of human KCNK9 two-pore domain potassium channel | Q9NPC2 | HEK293 KCNK9, FluxOR thallium flux fluorescence; active compounds read low | B-score at 10 µM | 310,000 tested, 1.2% active | AID 488922;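 active = ratio B-score over 3 SD below the library mean, with starting fluorescence within 5 SD of its mean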;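 note: negative B-score means less thallium flux so channel inhibition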
hERG rescue: compounds protecting human hERG from proarrhythmic drug block; activation (rescue from dofetilide block), less the hit threshold, % at 10 µM; Q12809; CHO-hERG, FluxOR thallium flux, dofetilide IC70 present; 310,000 tested, 0.51% active; AID 1511;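 active = activation above the mean of controls blocked by dofetilide plus 5 SD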;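 note: thallium influx through hERG after potassium depolarization seen as dye fluorescence rise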
Target sequence (Q12809 whole entry, looked up): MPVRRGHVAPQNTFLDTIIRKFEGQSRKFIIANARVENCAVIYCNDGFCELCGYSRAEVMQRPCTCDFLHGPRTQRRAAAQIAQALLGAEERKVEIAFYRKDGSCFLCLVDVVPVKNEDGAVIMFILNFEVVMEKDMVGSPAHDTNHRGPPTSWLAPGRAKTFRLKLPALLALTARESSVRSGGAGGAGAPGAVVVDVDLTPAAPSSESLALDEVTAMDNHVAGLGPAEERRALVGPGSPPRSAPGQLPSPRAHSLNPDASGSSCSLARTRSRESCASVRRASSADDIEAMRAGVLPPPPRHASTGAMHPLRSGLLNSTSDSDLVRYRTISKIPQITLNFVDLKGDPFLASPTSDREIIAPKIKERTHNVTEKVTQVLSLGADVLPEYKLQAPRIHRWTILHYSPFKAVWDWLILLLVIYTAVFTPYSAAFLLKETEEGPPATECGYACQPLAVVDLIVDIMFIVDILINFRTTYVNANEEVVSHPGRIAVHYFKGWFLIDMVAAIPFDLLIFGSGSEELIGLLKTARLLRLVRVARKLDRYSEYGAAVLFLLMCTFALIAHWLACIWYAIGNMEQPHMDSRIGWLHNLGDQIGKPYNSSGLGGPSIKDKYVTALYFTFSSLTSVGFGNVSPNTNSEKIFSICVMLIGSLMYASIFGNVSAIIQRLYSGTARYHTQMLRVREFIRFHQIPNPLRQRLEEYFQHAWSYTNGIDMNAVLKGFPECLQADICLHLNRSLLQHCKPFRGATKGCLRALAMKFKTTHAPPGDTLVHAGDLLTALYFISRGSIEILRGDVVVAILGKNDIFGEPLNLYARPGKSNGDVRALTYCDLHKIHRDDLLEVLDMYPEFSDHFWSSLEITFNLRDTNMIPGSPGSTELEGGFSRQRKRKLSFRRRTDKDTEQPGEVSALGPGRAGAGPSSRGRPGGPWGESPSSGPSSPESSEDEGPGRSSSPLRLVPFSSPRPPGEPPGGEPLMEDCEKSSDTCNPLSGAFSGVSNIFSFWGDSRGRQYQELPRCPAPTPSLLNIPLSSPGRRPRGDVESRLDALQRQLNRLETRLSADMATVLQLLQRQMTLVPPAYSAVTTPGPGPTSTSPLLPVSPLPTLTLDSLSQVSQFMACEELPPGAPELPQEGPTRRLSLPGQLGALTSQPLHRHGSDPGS
KCC2 secondary: KCC2 (human) modulation, secondary assay | shares compounds with KCC2 mod | HEK293-KCC2, thallium flux, FluoZin2 fluorescence; active compounds read high | normalised thallium flux (F/F0 slope) at 10 µM | 3,700 tested, 15% active;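 active = thallium flux slope above the same plate's solvent-only control mean plus 3 SD; inconclusive = the two replicate wells disagree; inactive = no significant difference from solvent-only control wells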
KCC2 bumet counter: thallium flux persisting under bumetanide in KCC2 cells, counter-screen secondary assay; HEK293-KCC2 + bumetanide/ouabain, thallium flux FluoZin2; active compounds read high; normalized thallium flux at 10 µM; AID 1714; 3,700 tested, 49% active; shares compounds with KCC2 mod;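 active = thallium entry rate above the same plate's blocked-transporter control wells by more than 3 SD; inconclusive = the two repeat wells disagree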;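 note: raw slope of fluorescence over initial fluorescence between 10 and 20 s after thallium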
KCC2 sec2: KCC2 (human) modulation, second secondary assay | shares compounds with KCC2 mod | HEK293-KCC2, thallium flux FluoZin2 fluorescence; actives lie on both sides; F/F0 rise rate, 10–20 s post-thallium | normalized thallium flux at 10 µM | 3,700 tested, 23% active;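 active = thallium flux slope more than 3 SD above or below the plate's solvent-only control mean, mostly below; inconclusive = the two repeat wells disagreed; inactive = no significant shift from solvent-only controls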;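 note: raw slope with 0.1% DMSO as baseline and bumetanide as block control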
HEK counter1: parental HEK flux effect, counter-screen. thallium flux rate (normalised fluorescence) at 10 µM. 3,700 tested, 46% active. AID 1716. HEK293 parental cells, thallium flux FluoZin2, ouabain; baseline-ratio fluorescence slope, 10–20 s after thallium. shares compounds with KCC2 mod;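 active = thallium flux rate significantly above the same plate's solvent-only control wells, beyond their mean plus 3 SD; inconclusive = the two replicate wells gave conflicting results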
KCC2 retest ouab: KCC2 (human) modulation, ouabain retest | 3,700 tested, 48% active | HEK293-KCC2, thallium flux FluoZin2 fluorescence; bidirectional: low = inhibitor, high = activator | shares compounds with KCC2 mod | raw Tl+ flux slope (below DMSO = inhibition, above = activation) at 10 µM;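 active = thallium flux slope beyond 3 SD from same-plate DMSO control mean in most replicates, usually higher, sometimes lower; inconclusive = repeat tests gave conflicting results; inactive = no significant difference from controls in most replicates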;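 note: slope of initial-normalized fluorescence between seconds 10 and 20 after thallium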
HEK293 Tl flux2: parental HEK flux effect, counter-screen 2. shares compounds with KCC2 mod. HEK293 parental, thallium flux FluoZin-2 fluorescence slope. thallium flux slope at 10 µM. 3,700 tested, 33% active. AID 1718;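 active = thallium flux slope above the same plate's solvent-control mean plus 3 SD in both duplicate wells; inconclusive = duplicate wells that disagreed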;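 note: run without ouabain in cells lacking the KCC2 cotransporter; slope of fluorescence scaled to its starting value between 10 and 20 s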
* marks the source's active call; other numbers are inactive results; i = inactive; ? = inconclusive; · = no result shown. Hits are enriched below; roughly 4.1% of the tested compounds scored in any of these assays.

SMILES	KCC2 mod	KCNQ1 inh	KCNQ1 pot	KCNK3 inh	KCNK9 block	hERG rescue	KCC2 secondary	KCC2 bumet counter	KCC2 sec2	HEK counter1	KCC2 retest ouab	HEK293 Tl flux2
COc1cccc(C2C(C(C)=O)=C(C)Nc3ncnn32)c1 (stereo not given)	·	i	i	i	i	-5	·	·	·	·	·	·
O=c1c(Br)ccc(Br)cc1Br	·	·	·	i	·	·	·	·	·	·	·	·
O=C(CCSCCc1ccccn1)Nc1ccc(Cc2ccncc2)cc1	-3.4*	i	i	i	i	-14	0.0069	0.0044	?	0.0073	0.018	0.011
CCCCCCCCCCCCCCCC(=O)Nc1ccn(C2OC(CO)C(O)C2O)c(=O)n1 (stereo not given)	·	·	·	i	·	·	·	·	·	·	·	·
O=c1c2ccccc2sc2ccc(NCCCN3CCOCC3)cc12	·	i	i	i	i	-21	·	·	·	·	·	·
CCCn1c(SCC(=O)N2c3ccccc3CC2C)nnc1-c1ccco1 (stereo not given)	-4.8*	i	i	i	i	-7	0.0083	0.0044	0.035	?	0.018*	0.0094
CC(/C=C/c1ccccc1F)=N\NC(=O)c1ccc(Cl)cc1	6.2*	i	i	i	i	-8	0.024*	0.02*	?	0.015*	0.022*	0.019*
CCc1ccc(-c2nc(CS(=O)CC(=O)NCc3cccnc3)c(C)o2)cc1 (stereo not given)	4.4*	i	i	i	i	-8	0.0052	0.0048	?	0.0076	?	0.011
Clc1ccc(-c2csc(NNC3=NCCCCC3)n2)cc1	-4.4*	i	i	i	i	-7	?	0.0064	0.03	0.0073	0.019*	0.0095
CN(Cc1ccccc1)C(=O)C1CCN(S(=O)(=O)c2ccc3nc4c(c(C(=O)O)c3c2)CCCC4)CC1	·	i	i	i	i	-1	·	·	·	·	·	·
Cc1ccc(S(=O)(=O)NC2=NCN(Cc3ccccc3)CN2)cc1	-3.3*	i	i	i	i	-3	0.0084	0.0061	0.033	0.0078	?	0.011
COc1coc(C(O)CN)cc1=O (stereo not given)	0.13	i	i	i	i	-9	·	·	·	·	·	·
CCc1ccc(OCc2n[nH]c(=S)n2Cc2ccccc2)cc1	15*	i	i	i	i	-7	0.0095	0.036*	0.03	0.015*	?	0.011*
CCOc1ccc(C(=O)NCC(c2ccco2)N2CCOCC2)cc1 (stereo not given)	·	i	i	i	i	-5	·	·	·	·	·	·
CC(C)CC1C(=O)N(Cc2cn(CC3CCCCC3)nn2)CCS(=O)(=O)N1Cc1ccc(-c2cccc(C#N)c2)cc1 (stereo not given)	·	·	·	i	·	·	·	·	·	·	·	·
O=C1CCc2cccc(O)c2N1	·	·	·	i	·	·	·	·	·	·	·	·
CCCN1CCN(c2nc(-c3cccs3)nc3ccccc23)CC1	-0.16	i	i	i	i	-6	·	·	·	·	·	·
Cc1ccc(NC(=O)Cc2ccc(F)cc2)cc1	2.6*	i	i	i	i	-14	0.0085	0.006	0.035	0.0038	0.02	0.011
COc1ccccc1OCc1nc(C#N)c(NCc2ccco2)o1	-1	i	i	i	i	-11	·	·	·	·	·	·
O=C(NCc1ccccc1CN1CCCC1)c1cccc(N2CCCC2=O)c1	·	·	·	i	·	·	·	·	·	·	·	·
Cc1ccc(NC(=S)N/N=C2\CCCCC2C)cc1 (stereo not given)	6.9*	i	i	i	i	-5	0.0059	0.032*	0.039*	0.02*	0.033*	0.022*
C/C(=N\NC(=S)Nc1cc(S(=O)(=O)N2CCOCC2)ccc1Cl)c1ccccc1F	6.9*	i	i	i	i	0	?	0.025*	0.03	0.015*	0.044*	0.01
Fc1ccc(-n2c(-c3ccc4ccccc4n3)n[nH]c2=S)cc1Cl	26*	i	i	i	i	-4	0.0075	0.023*	0.042*	0.031*	0.04*	0.019*
C=C(c1ccccc1)c1ccccc1N	·	i	i	i	i	-5	·	·	·	·	·	·
CCCc1cc(-c2n[nH]c(=S)n2CC)cs1	·	i	i	i	i	-4	0.013*	0.02*	0.031	0.014*	0.026	0.012*
SMILES	KCC2 mod	KCNQ1 inh	KCNQ1 pot	KCNK3 inh	KCNK9 block	hERG rescue	KCC2 secondary	KCC2 bumet counter	KCC2 sec2	HEK counter1	KCC2 retest ouab	HEK293 Tl flux2
CC1CCC/C(=N\NC(=S)NCc2ccccc2)C1 (stereo not given)	8.1*	i	i	i	i	-5	0.017	0.01*	0.027	?	0.017	0.012
O=C(C1CCN(S(=O)(=O)c2cccc3nsnc23)CC1)N1CCc2ccccc2C1	-6*	i	i	i	i	-11	0.01	0.0068	0.023*	0.008	0.015*	0.011
O=C(Nc1cc(=O)[nH]c2nc(-c3ccccc3)nn12)c1ccccc1Cl	-3.2*	i	i	i	i	-13	0.0081	0.0066	0.03	0.0068	?	?
Cc1cc(C)c(CN2CCN(CCCn3ccc(NC(=O)OCc4ccccc4)nc3=O)CC2)c(C)c1	·	·	·	i	·	·	·	·	·	·	·	·
CC(C)[C@H]1COCCS(=O)(=O)N1Cc1ccccc1-c1ccc(F)cc1	·	·	·	i	·	·	·	·	·	·	·	·
CSc1nc(Cl)c(Br)c(Nc2c[nH]c(=O)[nH]c2=O)n1	·	·	·	i	·	·	·	·	·	·	·	·
Cc1cccc(-n2c(=O)c3c4c(sc3n3c(=S)[nH]nc23)CCC4)c1	-0.89	i	i	i	i	-3	·	·	·	·	·	·
C=CCn1c(=S)[nH]c2sccc2c1=O	7.8*	i	i	i	i	-1	0.0068	0.015*	0.036	0.017*	?	0.019*
O=C(Cn1cnc2c(nnn2Cc2ccccc2F)c1=O)NCc1ccco1	·	i	i	i	i	-4	0.0093	0.0066	?	0.0081	0.018*	0.011
